The target in assay [1] is Protein farnesyltransferase (Bos taurus, UniProt P29702+P49355). Nature of the assay: Inhibitory activity against Ras Farnesyl Protein transferase from bovine brain. The gist of the method:
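FPTase purified from bovine brain (about 1 nM) incubated with [³H]FPP, recombinant Harvey-Ras and varying inhibitor concentrations. Protein was acid-precipitated and Ras-bound label counted by scintillation. IC50 is the concentration halving label incorporation relative to the no-inhibitor control, given as mean ± SEM with the number of determinations.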

The target in assay [2] is T1, Geranylgeranyl transferase type I (Bos taurus, UniProt P29702+Q5EAD5). Nature of the assay: Inhibitory activity against bovine type-1 geranylgeranyl transferase. The class given is protein-complex assay.
Assay [3] concerns the target T2, Protein farnesyltransferase (Mus musculus) (UniProt Q61239+Q8K2I1). Nature of the assay: Inhibition of v-ras posttranslational processing in NIH3T3 cells at 100 uM. Type of assay: cell-based. Put shortly: (§1)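 NIH 3T3 cells expressing viral Ha-ras were metabolically labeled with [³⁵S]methionine while exposed to compound or solvent control. Cells were lysed after 24 h and Ras was immunoprecipitated to assess posttranslational processing. Scored as percent inhibition of processing; +++ means ≥90% inhibition. Lovastatin 15 μM was the reference.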

For assay [4], the system named is NIH3T3. Nature of the assay: The cytotoxic endpoint, the highest nontoxic concentration for cultured NIH3T3 cells. Particulars: Mus musculus. Type of assay: functional, cell-based. Put shortly:
(§2)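 NIH3T3 fibroblasts exposed to compound for 48 h; viability read by MTT staining. Endpoint is the highest concentration tolerated without toxicity. Top concentration tested was 100 μM for most compounds; one lactone was dosed up to 1 mM.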

Assay [5] concerns the target T1, Geranylgeranyl transferase type I. Put plainly: In vitro inhibition of bovine type-1 geranylgeranyl transferase. Type of assay: protein-complex assay.
For assay [6], the target named is T2, Protein farnesyltransferase (Mus musculus). Put plainly: Inhibition of v-ras posttranslational processing in NIH3T3 cells (No inhibition). The class given is cell-based. Put shortly:
as §1

Assay [7] in a line: The binding affinity against Ras protein.
Assay [8] concerns the target T2, Protein farnesyltransferase (Mus musculus). Nature of the assay: Inhibition of v-ras posttranslational processing in NIH3T3 cells at 1 uM. The class given is cell-based. The gist of the method:
as §1

For assay [9] the target is unchanged. Nature of the assay: Inhibition of v-ras posttranslational processing in NIH3T3 cells at 10 uM. The class given is cell-based. The gist of the method:
as §1

For assay [10] the target is unchanged. Put plainly: Inhibition of v-ras posttranslational processing in NIH3T3 cells at 5 uM (No inhibition). Type of assay: cell-based. Put shortly: as §1
For assay [11], the system named is NIH3T3. Nature of the assay: Highest nontoxic concentration in NIH3T3 cells. The settings on record: Mus musculus. The class given is functional, cell-based. Put shortly: as §2
Assay [12] addresses T2, Protein farnesyltransferase (Mus musculus). Put plainly: Inhibition of v-ras posttranslational processing in NIH3T3 cells at 15 uM. Type of assay: cell-based. Put shortly:
as §1

Active and inactive are the calls of the source. The calls are words filed in the database; no cut-off is given here.

One may read the IC50 as the concentration that gives 50% inhibition. Low readings indicate greater potency, high ones weaker potency. In general, inhibition refers to the percentage by which the read-out fell short of the control. As usually defined, the Ki is a dissociation constant, usually derived from enzyme kinetics or from competition with a known ligand. Read a high Ki as weaker binding.

For `CC[C@H](C)[C@H](NC(=O)[C@@H](NC[C@@H](N)CS)C(C)C)C(=O)N[C@@H](CCSC)C(=O)O`, the IC50 in assay [1] turned out to be 7 nM; in [2], 0.028 µM.

In the case of `CC[C@H](C)[C@H](NC[C@@H](N)CS)C(=O)N[C@H](C(=O)N[C@H]1CCOC1=O)[C@@H](C)CC`, the inhibition in assay [3] is 30%. The Concentration in the assay on NIH3T3 [4] is over 100 µM.

`CCC(C)[C@@H](CN[C@@H](Cc1ccccc1)C(=O)N[C@@H](CCSC)C(=O)O)NCC(N)CS` (stereo partly specified) showed an inhibition in assay [3] of 30%. Besides, the Concentration in the assay with NIH3T3 [4] is over 100 µM. In addition, the results for the 50% inhibitory concentration (IC50) in [5] and in assay [1] were 5.75 µM and 4.8 nM, respectively.

As to `CC[C@H](C)[C@H](NC[C@@H](NC[C@@H](N)CS)[C@@H](C)CC)C(=O)N[C@@H](CCO)C(=O)O`, the inhibition entry in assay [6] was “inactive”. This molecule also registered a Concentration in the assay with NIH3T3 [4] of over 100 µM. In assay [7], this molecule yielded an inhibition constant Ki of 20 nM. The concentration for half-maximal inhibition (IC50) in assay [1] came to 20 nM; in [2], 45 µM.

`CCC(C)[C@@H](CN[C@@H](Cc1ccccc1)C(=O)N[C@@H](CCSC)C(=O)OC)NCC(N)CS` (stereo partly specified) showed an inhibition in assay [8] of 10%. Further, in the assay on NIH3T3 [4], the Concentration stood at 1 µM.

On to `CCC(C)[C@H](NCC(N)CS)C(=O)N[C@H](CN[C@@H](CCSC)C(=O)O)Cc1ccccc1` (stereo partly specified), for which the concentration for half-maximal inhibition (IC50) in assay [5] turned out to be 1.1 µM; in [1], 140 nM.

In assay [3], `CC[C@@H](C)[C@H](NC[C@@H](NC[C@@H](N)CS)[C@H](C)CC)C(=O)N[C@H]1CCOC1=O` gave an inhibition of over 90%. Besides, the Concentration in the assay with NIH3T3 [4] was over 1000 µM.

Turning to `CC[C@H](C)[C@H](NC(=O)[C@@H](NC(=O)[C@@H](N)CS)C(C)C)C(=O)N[C@@H](CCSC)C(=O)O`, the 50% inhibitory concentration (IC50) in assay [1] worked out at 165 nM; in assay [2], 49 µM.

In the case of `CC[C@H](C)[C@H](NC(=O)[C@@H](NCCCS)C(C)C)C(=O)N[C@@H](CCSC)C(=O)O`, the 50% inhibitory concentration (IC50) in [1] came to 29 nM; in assay [2], 2.2 µM.

In assay [1], `CCC(C)[C@H](NC[C@@H](NC(=O)[C@@H](N)CS)C(C)CC)C(=O)N[C@@H](CCO)C(=O)O` (stereo partly specified) yielded an IC50 of 150 nM.

Consider `CC[C@H](C)[C@H](NC(=O)[C@@H](N)CS)C(=O)N[C@@H](Cc1ccccc1)C(=O)N[C@@H](CCSC)C(=O)O`, for which the values for the IC50 in [1] and in assay [2] were 27 nM and 300 µM, respectively.

In the case of `CCOC(=O)[C@H](CCSC)NC(=O)[C@H](Cc1ccccc1)NC(=O)[C@@H](NCC(N)CS)C(C)CC` (stereo partly specified), the Concentration in the assay on NIH3T3 [4] amounted to 10 µM. The inhibition in assay [9] was 10%.

In the case of `CCC(C)[C@@H](CN[C@@H](Cc1ccccc1)C(=O)N[C@@H](CCSC)C(=O)O)NCCCS` (stereo partly specified), the IC50 in assay [5] was over 10 µM; in [1], 400 nM.

With `CC[C@H](C)[C@H](NC(=O)[C@@H](NC[C@@H](N)CS)C(C)C)C(=O)N[C@@H](CC(C)C)C(=O)O`, the IC50 in [1] came out at 550 nM.

In the case of `CCC(C)[C@H](NCC(N)CS)C(=O)N[C@@H](Cc1ccccc1)C(=O)N[C@@H](CCSC)C(=O)OCc1ccccc1` (stereo partly specified), the inhibition result in [10] was “inactive”. For the same molecule, the Concentration in the assay with NIH3T3 [11] amounted to 5 µM.

`CC[C@H](C)[C@H](NC(=O)[C@@H](NC(=O)[C@@H](N)CS)[C@@H](C)CC)C(=O)N[C@@H](CCO)C(=O)O` came in with a 50% inhibitory concentration (IC50) in [1] of 330 nM.

Take `CC[C@H](C)[C@H](NCCCS)C(=O)N[C@@H](Cc1ccccc1)C(=O)N[C@@H](CCSC)C(=O)O`: the IC50 in assay [1] is 50 nM; in [2], over 10 µM.

Regarding `CC[C@H](C)[C@H](NC[C@@H](N)CS)C(=O)N[C@H](C(=O)N[C@@H](CCO)C(=O)O)[C@@H](C)CC`, the inhibition entry in assay [6] was “inactive”. In addition, the Concentration in the assay on NIH3T3 [4] is over 100 µM. Moreover, the IC50 came out at 42 nM in [1] and 8 µM in [2].

In [12], `CC[C@H](C)C(=O)O[C@H]1C[C@@H](C)C=C2C=C[C@H](C)[C@H](CC[C@@H]3C[C@@H](O)CC(=O)O3)[C@H]21` came in with an inhibition of over 90%.

`CCCCCCCCCCOC(=O)[C@H](CCSC)NC(=O)[C@H](Cc1ccccc1)NC(=O)[C@@H](NCC(N)CS)C(C)CC` (stereo partly specified): the Concentration with NIH3T3 [11] was 2 µM.

Turning to `CC[C@H](C)[C@H](NC[C@@H](N)CS)C(=O)N[C@@H](Cc1ccccc1)C(=O)N[C@@H](CCSC)C(=O)O`, the inhibition in assay [3] stood at 10%. The molecule further returned a Concentration with NIH3T3 [4] of over 100 µM. Moreover, the IC50 in [1] is 18 nM; in assay [2], 0.31 µM.

(Values after ChEMBL document CHEMBL1127813, “Pseudopeptide inhibitors of Ras farnesyl-protein transferase” (J Med Chem, 1994).)
